Results from ChEMBL document CHEMBL2169863, “Discovery, structure-activity relationship, and biological evaluation of noninhibitory small molecule chaperones of glucocerebrosidase” (J Med Chem, 2012).
The source made the active and inactive calls.

Legend:
[1] = biological target: Lysosomal alpha-glucosidase (Homo sapiens) (UniProt P10253); experiment: Activation of alpha-glucosidase using 4-MU-alpha-glucose as substrate
[2] = Activation of alpha-galactosidase using 4-MU-alpha-galactose as substrate
[3] = test system: T1, Lysosomal acid glucosylceramidase (Homo sapiens), P04062 [N409S]; experiment: Activation of glucocerebrosidase N370S mutant in Gaucher patient spleen homogenates using 4-methylumbelliferone-Glc as substrate assessed as half-maximal activation concentration incubated for 5 mins prior to substrate addition measured after 30 to 45 mins by fluorimetric analysis; assay type: tissue-based
T1 sequence (whole entry): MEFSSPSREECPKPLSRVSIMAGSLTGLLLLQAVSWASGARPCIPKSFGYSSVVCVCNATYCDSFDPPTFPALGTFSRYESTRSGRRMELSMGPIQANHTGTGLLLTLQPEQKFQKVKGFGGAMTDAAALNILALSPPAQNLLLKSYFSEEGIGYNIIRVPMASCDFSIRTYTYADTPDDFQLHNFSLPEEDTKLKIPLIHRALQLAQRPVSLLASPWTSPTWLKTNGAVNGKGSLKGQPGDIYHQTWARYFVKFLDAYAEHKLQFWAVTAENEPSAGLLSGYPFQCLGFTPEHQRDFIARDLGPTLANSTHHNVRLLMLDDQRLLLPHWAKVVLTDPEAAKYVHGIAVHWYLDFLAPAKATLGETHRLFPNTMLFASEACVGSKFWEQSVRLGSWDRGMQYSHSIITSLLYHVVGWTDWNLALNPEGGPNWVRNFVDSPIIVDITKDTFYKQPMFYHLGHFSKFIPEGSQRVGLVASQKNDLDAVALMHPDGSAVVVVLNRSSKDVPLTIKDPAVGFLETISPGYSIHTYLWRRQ
Method in brief: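 Spleen homogenate (27 μg final) in pH 5 citrate/phosphate buffer with KCl, NaCl, MgCl₂ and 0.01% Tween-20. Compound was titrated 0.5 nM to 58 μM and preincubated 5 min at room temperature. Reaction used 1 mM 4MU-Glc for 30−45 min at 37 °C and was stopped with NaOH/glycine pH 10. Read-out was fluorescence at Ex 365/Em 440 nm. AC₅₀ is the average of N = 2.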

Activity [1] | Activity [2] | Activity [3] | Structure (SMILES)
inactive | inactive | 13 µM | Cc1ccc(NC(=O)c2cnn3c(C)cc(C)nc23)c(C)c1
inactive | inactive | inactive | Cc1ccc(NC(=O)c2cnn3c(-c4ccccc4)cc(C)nc23)cc1
inactive | inactive | inactive | Cc1cc(-c2ccccc2)n2ncc(C(=O)Nc3ccccc3Sc3ccccc3)c2n1
inactive | inactive | – | O=C(Nc1ccccc1Sc1ccccc1)c1cnn2c(C(F)(F)F)cc(C3CC3)nc12
inactive | inactive | 4.11 µM | Cc1cc(C)n2ncc(C(=O)N[C@H]3CC[C@H](C(C)(C)C)CC3)c2n1
inactive | inactive | inactive | Cc1cc(C)n2ncc(C(=O)Nc3ccncc3)c2n1
inactive | inactive | inactive | Cc1cc(C)n2ncc(C(=O)Nc3cccc(C#N)c3)c2n1
inactive | inactive | – | CCc1ccc(NC(=O)c2cnn3c(C(F)F)cc(C4CC4)nc23)cc1
inactive | inactive | inactive | COc1ccc(NC(=O)c2cnn3c(C)cc(C)nc23)cc1OC
inactive | inactive | 10.3 µM | Cc1cc(C)n2ncc(C(=O)NC3CCCCC3)c2n1
inactive | inactive | 163 µM | CC(=O)c1ccc(NC(=O)c2cnn3c(C)cc(C)nc23)cc1
inactive | inactive | – | O=C(NC1CCCCC1)c1cnn2c(C(F)F)cc(C3CC3)nc12
inactive | inactive | 8.19 µM | Cc1cc(C)n2ncc(C(=O)Nc3ccccc3)c2n1
inactive | inactive | inactive | Cc1cc(C)n2ncc(C(=O)Nc3ccc(S(C)(=O)=O)cc3)c2n1
inactive | inactive | 25.9 µM | Cc1cc(C)n2ncc(C(=O)Nc3cc(Cl)cc(Cl)c3)c2n1
inactive | inactive | 1.46 µM | Cc1cc(C)n2ncc(C(=O)Nc3ccc(C)c(C)c3)c2n1
inactive | inactive | 1.46 µM | COc1ccc(NC(=O)c2cnn3c(C)cc(C)nc23)cc1F
inactive | inactive | – | O=C(Nc1ccc2c(c1)CCC2)c1cnn2c(C(F)F)cc(C3CC3)nc12
inactive | inactive | 51.7 µM | Cc1cc(C)n2ncc(C(=O)NCc3ccco3)c2n1
inactive | inactive | 25.9 µM | Cc1cc(C)n2ncc(C(=O)N[C@H]3CC[C@@H](C(C)(C)C)CC3)c2n1
inactive | inactive | inactive | COc1ccc(NC(=O)c2cnn3c(-c4ccccc4)cc(C)nc23)cc1
inactive | inactive | 32.6 µM | Cc1cc(C)n2ncc(C(=O)NCC(C)C)c2n1
inactive | inactive | inactive | Cc1cc(C)n2ncc(C(=O)N3CCCC3)c2n1
inactive | inactive | 51.7 µM | Cc1cc(C)n2ncc(C(=O)NCc3ccccc3)c2n1

Activity [1] | Activity [2] | Activity [3] | Structure (SMILES)
inactive | inactive | 8.19 µM | Cc1cc(-c2ccccc2)nc2c(C(=O)Nc3ccc4c(c3)CCC4)cnn12
inactive | inactive | inactive | CNC(=O)c1cnn2c(C)cc(C)nc12
inactive | inactive | – | Cc1cc(-c2ccccc2)nc2c(C(=O)Nc3ccc(Cl)c(Cl)c3)cnn12
inactive | inactive | 2.59 µM | Cc1cc(C)n2ncc(C(=O)Nc3ccc4c(c3)CCC4)c2n1
inactive | inactive | 2.31 µM | Cc1cc(C)n2ncc(C(=O)Nc3ccc(C(C)(C)C)cc3)c2n1
inactive | inactive | 1.63 µM | Cc1ccc(NC(=O)c2cnn3c(C)cc(C)nc23)cc1
inactive | inactive | 20.6 µM | Cc1cc(C)n2ncc(C(=O)Nc3ccc(C#N)cc3)c2n1
inactive | inactive | 2.06 µM | COc1ccc(NC(=O)c2cnn3c(C)cc(C)nc23)cc1Cl
inactive | inactive | inactive | CC(=O)Nc1ccc(NC(=O)c2cnn3c(C)cc(C)nc23)cc1
inactive | inactive | 8.19 µM | COc1ccc(NC(=O)c2cnn3c(C)cc(C)nc23)cc1
inactive | inactive | 16.3 µM | Cc1cc(C)n2ncc(C(=O)Nc3ccccc3C)c2n1
inactive | inactive | inactive | CC(=O)Nc1cccc(NC(=O)c2cnn3c(C)cc(C)nc23)c1
inactive | inactive | 41.1 µM | Cc1cc(C)n2ncc(C(=O)Nc3cccc(C(F)(F)F)c3)c2n1
inactive | inactive | 3.26 µM | CCc1ccc(NC(=O)c2cnn3c(C)cc(C)nc23)cc1
inactive | inactive | 6.51 µM | Cc1cccc(NC(=O)c2cnn3c(C)cc(C)nc23)c1
inactive | inactive | 10.3 µM | Cc1cc(C)n2ncc(C(=O)Nc3ccc4c(c3)OCCO4)c2n1
inactive | inactive | inactive | Cc1cc(C)n2ncc(C(=O)NC(C)C)c2n1
inactive | inactive | 32.6 µM | CC(=O)c1cccc(NC(=O)c2cnn3c(C)cc(C)nc23)c1
inactive | inactive | inactive | Cc1cc(-c2ccccc2)n2ncc(C(=O)Nc3ccc(Cl)c(Cl)c3)c2n1
inactive | inactive | 18.3 µM | Cc1cc(C)n2ncc(C(=O)Nc3ccccc3Sc3ccccc3)c2n1
inactive | inactive | inactive | COc1cc(NC(=O)c2cnn3c(C)cc(C)nc23)cc(OC)c1OC
inactive | inactive | 6.51 µM | Cc1cc(C)n2ncc(C(=O)Nc3ccc4c(c3)OCO4)c2n1
inactive | inactive | 12.9 µM | CCc1ccc(NC(=O)c2cnn3c(C)cc(-c4ccccc4)nc23)cc1
